Measured values published in ChEMBL document CHEMBL4011649 (J Med Chem, 2017).
The source made the active and inactive calls. No cut-off for these calls is given here.

Assays:
[1] = target: T1, 5-hydroxytryptamine receptor 2B (Homo sapiens, UniProt P41595); test: Displacement of [3H]-LSD from human 5-HT2B receptor expressed in HEKT cells after 90 mins by scintillation counting method; format: cell-based
[2] = target: T2, 5-hydroxytryptamine receptor 2C (Homo sapiens) (UniProt P28335); test: Agonist activity at human 5-HT2C-INI receptor isoform expressed in Flp-IN HEK293 cells assessed as induction of Gq-mediated calcium flux measured every second for 5 mins by Fluo-4 dye based FLIPR assay relative to serotonin; format: functional, cell-based
T2 sequence (whole entry): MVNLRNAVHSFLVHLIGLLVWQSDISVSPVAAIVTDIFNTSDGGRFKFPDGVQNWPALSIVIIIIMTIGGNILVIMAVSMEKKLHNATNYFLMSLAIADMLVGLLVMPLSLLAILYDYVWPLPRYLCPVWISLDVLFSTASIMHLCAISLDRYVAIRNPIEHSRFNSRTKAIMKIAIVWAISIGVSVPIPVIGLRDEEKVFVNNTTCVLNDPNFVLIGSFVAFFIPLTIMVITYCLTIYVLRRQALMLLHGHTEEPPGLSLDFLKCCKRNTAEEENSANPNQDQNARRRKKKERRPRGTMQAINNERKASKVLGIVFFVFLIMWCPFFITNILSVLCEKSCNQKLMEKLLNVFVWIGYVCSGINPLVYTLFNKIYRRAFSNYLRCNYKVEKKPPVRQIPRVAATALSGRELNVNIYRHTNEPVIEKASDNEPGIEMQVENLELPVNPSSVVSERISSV

[3] = target: Voltage-gated inwardly rectifying potassium channel KCNH2 (Homo sapiens, UniProt Q12809); test: Inhibition of human ERG expressed in CHO cells by automated patch-clamp assay; format: cell-based
Procedure, shortened: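 Read-out is an IC50 in µM for hERG inhibition, measured by automated patch-clamp on CHO cells.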

CYP2D6 = CYP2D6 (Homo sapiens, UniProt P10635); test: in vitro; conditions: liver microsomes, probe dextromethorphan
Mus musculus [4] = test: Antipsychotic activity in AMPH-induced hyperactivity C57BL/6J mouse model assessed as reduction in amphetamine-induced hyper-locomotion at 10 mg/kg, ip preincubated for 15 mins followed by AMPH addition measured after 90 mins; format: functional, organism-based
CYP3A4 = CYP3A4 (Homo sapiens, UniProt P08684); test: in vitro; conditions: liver microsomes, probe midazolam
Mus musculus [5] = test: Antipsychotic activity in AMPH-induced hyperactivity C57BL/6J mouse model assessed as reduction in amphetamine-induced hyper-locomotion at 20 mg/kg, ip preincubated for 15 mins followed by AMPH addition measured after 90 mins; format: functional, organism-based
[6] = target: T1, 5-hydroxytryptamine receptor 2B; test: Agonist activity at human 5-HT2B receptor expressed in Flp-IN HEK293 cells assessed as induction of calcium flux up to 10 uM measured every second for 5 mins by Fluo-4 dye based FLIPR assay; format: cell-based; conditions: hek293, 5 min
CYP2C9 = CYP2C9 (Homo sapiens, UniProt P11712); test: in vitro; conditions: liver microsomes, probe tolbutamide
[7] = target: T2, 5-hydroxytryptamine receptor 2C (Homo sapiens); test: Agonist activity at tTA containing TEV cleavage site-fused 5-HT2C-INI receptor isoform (unknown origin) expressed in TEV-fused beta-arrestin2 expressing HEK cells assessed as induction of beta-arrestin2 recruitment after 20 hrs by Tango assay relative to serotonin; format: cell-based
Procedure, shortened: (§1)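 HTLA cells (HEK cells with TEV-fused β-arrestin-2 and tTA-driven luciferase) transfected with tTA-fused 5-HT2C-INI receptor carrying a TEV site. Luminescence read after 20 min lysis at room temperature. Normalized to % 5-HT and fitted sigmoidally. NA means no activity up to 10 μM. Mean of n = 3.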

CYP1A2 = target: T3, CYP1A2 (Homo sapiens, UniProt P05177); test: in vitro; conditions: liver microsomes, probe phenacetin
T3 sequence (P05177 whole entry): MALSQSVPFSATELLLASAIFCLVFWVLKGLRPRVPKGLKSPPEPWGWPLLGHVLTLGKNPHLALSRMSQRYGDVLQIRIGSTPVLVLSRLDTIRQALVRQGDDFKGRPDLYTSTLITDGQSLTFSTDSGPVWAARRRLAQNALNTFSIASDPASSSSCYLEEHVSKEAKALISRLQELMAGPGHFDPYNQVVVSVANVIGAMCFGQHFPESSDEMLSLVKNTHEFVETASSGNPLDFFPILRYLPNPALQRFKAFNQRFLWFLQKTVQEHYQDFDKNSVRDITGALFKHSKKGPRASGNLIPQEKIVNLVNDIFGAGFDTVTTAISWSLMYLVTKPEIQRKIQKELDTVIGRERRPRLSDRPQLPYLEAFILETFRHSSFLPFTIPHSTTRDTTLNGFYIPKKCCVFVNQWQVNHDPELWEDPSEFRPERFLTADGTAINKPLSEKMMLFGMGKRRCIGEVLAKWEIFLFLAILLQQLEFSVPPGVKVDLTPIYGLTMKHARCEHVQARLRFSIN

Mus musculus [8] = test: Toxicity in C57BL/6J mouse assessed as reduction in baseline locomotive activity at 10 to 20 mg/kg, ip after 15 mins; format: organism-based; conditions: in vivo
Mus musculus [9] = test: Antipsychotic activity in PCP-induced hyperactivity C57BL/6J mouse model assessed as reduction in PCP-induced hyper-locomotion at 10 to 20 mg/kg, ip preincubated for 15 mins followed by PCP addition measured after 60 mins; format: functional, organism-based
Procedure, shortened: (§2)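 Male C57BL/6J mice, 9–10 weeks old. […] PCP 5 mg/kg followed, with activity recorded a further 60 min. Read-out was total distance from infrared beam breaks, analysed by one-way ANOVA.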

5-HT2A receptor [10] = target: 5-HT2A receptor (Homo sapiens, UniProt P28223); test: Agonist activity at human 5-HT2A receptor expressed in Flp-IN HEK293 cells assessed as induction of calcium flux measured every second for 5 mins by Fluo-4 dye based FLIPR assay relative to serotonin; format: cell-based; conditions: Flp-IN HEK293 cells expressing human 5-HT2A receptor
[11] = target: T4, 5-hydroxytryptamine receptor 2A (Homo sapiens, UniProt P28223); test: Agonist activity at human 5-HT2A receptor expressed in Flp-IN HEK293 cells assessed as induction of calcium flux measured every second for 5 mins by Fluo-4 dye based FLIPR assay; format: cell-based
[12] = target: T2, 5-hydroxytryptamine receptor 2C (Homo sapiens); test: Agonist activity at tTA containing TEV cleavage site-fused 5-HT2C-INI receptor isoform (unknown origin) expressed in TEV-fused beta-arrestin2 expressing HEK cells assessed as induction of beta-arrestin2 recruitment up to 10 uM after 20 hrs by Tango assay; format: cell-based; procedure, shortened: as §1
[13] = target: T1, 5-hydroxytryptamine receptor 2B; test: Agonist activity at human 5-HT2B receptor expressed in Flp-IN HEK293 cells assessed as induction of calcium flux measured every second for 5 mins by Fluo-4 dye based FLIPR assay; format: cell-based
5-HT2B receptor = 5-HT2B receptor (Homo sapiens, UniProt P41595); test: Agonist activity at human 5-HT2B receptor expressed in Flp-IN HEK293 cells assessed as induction of calcium flux measured every second for 5 mins by Fluo-4 dye based FLIPR assay relative to serotonin; format: cell-based; conditions: Flp-IN HEK293 cells expressing human 5-HT2B receptor
[14] = target: T5, 5-hydroxytryptamine receptor 2C (Homo sapiens, UniProt P28335); test: Agonist activity at human 5-HT2C-INI receptor isoform expressed in Flp-IN HEK293 cells assessed as induction of Gq-mediated calcium flux measured every second for 5 mins by Fluo-4 dye based FLIPR assay; format: functional, cell-based
T5 sequence (P28335 whole entry): T2 sequence (whole entry)

[15] = target: T2, 5-hydroxytryptamine receptor 2C (Homo sapiens); test: Ratio of Emax to EC50 for human 5-HT2C-INI receptor isoform expressed in Flp-IN HEK293 cells; format: cell-based
Mus musculus [16] = test: Antipsychotic activity in PCP-induced hyperactivity C57BL/6J mouse model assessed as reduction in PCP-induced hyper-locomotion at 3 mg/kg, ip preincubated for 15 mins followed by PCP addition measured after 60 mins; format: functional, organism-based; procedure, shortened: as §2
Mus musculus [17] = test: Toxicity in C57BL/6J mouse assessed as reduction in baseline locomotive activity at 3 mg/kg, ip after 15 mins; format: organism-based; conditions: in vivo
Mus musculus [18] = test: Antipsychotic activity in AMPH-induced hyperactivity C57BL/6J mouse model assessed as reduction in amphetamine-induced hyper-locomotion at 3 mg/kg, ip preincubated for 15 mins followed by AMPH addition measured after 90 mins; format: functional, organism-based
5-HT2A receptor [19] = target: 5-HT2A receptor (Rattus norvegicus, UniProt P14842); test: Agonist activity at rat 5-HT2A receptor expressed in African clawed frog oocytes assessed as increase in current amplitude relative to 5-HT; format: cell-based; conditions: African clawed frog oocytes expressing rat 5-HT2A receptor
[20] = target: T6, 5-hydroxytryptamine receptor 2C (Rattus norvegicus, UniProt P08909); test: Agonist activity at rat 5-HT2C receptor expressed in African clawed frog oocytes assessed as increase in current amplitude; format: cell-based
T6 sequence (P08909 whole entry): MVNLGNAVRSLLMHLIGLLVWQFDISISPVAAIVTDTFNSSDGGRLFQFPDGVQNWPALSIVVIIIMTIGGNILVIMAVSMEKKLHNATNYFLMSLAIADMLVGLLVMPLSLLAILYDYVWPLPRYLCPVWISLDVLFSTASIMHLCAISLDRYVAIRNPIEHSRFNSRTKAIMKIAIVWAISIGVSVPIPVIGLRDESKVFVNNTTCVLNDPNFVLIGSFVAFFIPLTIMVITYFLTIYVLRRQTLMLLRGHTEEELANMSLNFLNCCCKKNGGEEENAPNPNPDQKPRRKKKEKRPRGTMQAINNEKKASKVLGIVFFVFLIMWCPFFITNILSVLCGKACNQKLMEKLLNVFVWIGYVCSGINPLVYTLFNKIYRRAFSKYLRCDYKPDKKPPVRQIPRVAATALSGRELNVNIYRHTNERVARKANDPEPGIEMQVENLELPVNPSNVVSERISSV

[21] = target: T4, 5-hydroxytryptamine receptor 2A; test: Agonist activity at human 5-HT2A receptor expressed in Flp-IN HEK293 cells assessed as induction of calcium flux up to 10 uM measured every second for 5 mins by Fluo-4 dye based FLIPR assay; format: cell-based; conditions: hek293, 5 min
[22] = target: T2, 5-hydroxytryptamine receptor 2C (Homo sapiens); test: Agonist activity at human 5-HT2C-INI receptor isoform expressed in Flp-IN HEK293 cells assessed as induction of Gq-mediated calcium flux up to 10 uM measured every second for 5 mins by Fluo-4 dye based FLIPR assay; format: functional, cell-based
[23] = target: T5, 5-hydroxytryptamine receptor 2C; test: Agonist activity at tTA containing TEV cleavage site-fused 5-HT2C-INI receptor isoform (unknown origin) expressed in TEV-fused beta-arrestin2 expressing HEK cells assessed as induction of beta-arrestin2 recruitment after 20 hrs by Tango assay; format: cell-based
[24] = target: T2, 5-hydroxytryptamine receptor 2C (Homo sapiens); test: Ratio of Emax to EC50 for tTA containing TEV cleavage site-fused 5-HT2C-INI receptor isoform (unknown origin) expressed in TEV-fused beta-arrestin2 expressing HEK cells assessed as induction of beta-arrestin2 recruitment activity; format: cell-based
Homo sapiens = species: Homo sapiens; test: Selectivity ratio of EC50 for human 5HT2B receptor to EC50 for human 5HT2C-INI receptor

Chain of 5-HT2B receptor (P41595 whole entry, canonical isoform): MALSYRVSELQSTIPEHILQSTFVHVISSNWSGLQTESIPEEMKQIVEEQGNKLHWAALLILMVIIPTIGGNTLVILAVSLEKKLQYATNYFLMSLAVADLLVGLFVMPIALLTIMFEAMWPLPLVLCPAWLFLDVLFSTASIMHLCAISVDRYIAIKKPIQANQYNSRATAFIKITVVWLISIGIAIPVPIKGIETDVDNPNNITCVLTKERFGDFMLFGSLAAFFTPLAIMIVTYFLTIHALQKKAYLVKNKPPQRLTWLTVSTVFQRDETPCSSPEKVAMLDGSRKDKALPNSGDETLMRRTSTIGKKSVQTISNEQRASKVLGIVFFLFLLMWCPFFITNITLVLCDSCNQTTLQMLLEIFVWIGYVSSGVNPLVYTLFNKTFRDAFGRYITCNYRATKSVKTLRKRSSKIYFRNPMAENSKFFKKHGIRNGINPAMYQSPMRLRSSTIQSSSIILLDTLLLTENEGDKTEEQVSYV
T1 sequence (P41595 whole entry, canonical isoform): as above
T4 sequence (P28223 whole entry, the tested form may be a part, canonical isoform): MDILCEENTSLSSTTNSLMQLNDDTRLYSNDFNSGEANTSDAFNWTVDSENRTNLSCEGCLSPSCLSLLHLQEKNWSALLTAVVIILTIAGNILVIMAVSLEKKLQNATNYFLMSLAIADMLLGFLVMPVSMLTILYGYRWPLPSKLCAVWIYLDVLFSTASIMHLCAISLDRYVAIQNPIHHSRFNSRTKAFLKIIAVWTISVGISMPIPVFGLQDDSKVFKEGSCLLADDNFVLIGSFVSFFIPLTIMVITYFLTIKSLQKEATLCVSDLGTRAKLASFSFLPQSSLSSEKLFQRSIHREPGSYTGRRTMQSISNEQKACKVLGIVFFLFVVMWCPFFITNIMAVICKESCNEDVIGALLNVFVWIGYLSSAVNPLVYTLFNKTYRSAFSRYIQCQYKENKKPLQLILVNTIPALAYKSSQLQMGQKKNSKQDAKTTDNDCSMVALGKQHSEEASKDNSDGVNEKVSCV
Chain of 5-HT2A receptor (Homo sapiens, UniProt P28223) (P28223 whole entry): as the sequence (P28223 whole entry, the tested form may be a part, canonical isoform) above
Chain of CYP2C9 (P11712 whole entry, the tested form may be a part, canonical isoform): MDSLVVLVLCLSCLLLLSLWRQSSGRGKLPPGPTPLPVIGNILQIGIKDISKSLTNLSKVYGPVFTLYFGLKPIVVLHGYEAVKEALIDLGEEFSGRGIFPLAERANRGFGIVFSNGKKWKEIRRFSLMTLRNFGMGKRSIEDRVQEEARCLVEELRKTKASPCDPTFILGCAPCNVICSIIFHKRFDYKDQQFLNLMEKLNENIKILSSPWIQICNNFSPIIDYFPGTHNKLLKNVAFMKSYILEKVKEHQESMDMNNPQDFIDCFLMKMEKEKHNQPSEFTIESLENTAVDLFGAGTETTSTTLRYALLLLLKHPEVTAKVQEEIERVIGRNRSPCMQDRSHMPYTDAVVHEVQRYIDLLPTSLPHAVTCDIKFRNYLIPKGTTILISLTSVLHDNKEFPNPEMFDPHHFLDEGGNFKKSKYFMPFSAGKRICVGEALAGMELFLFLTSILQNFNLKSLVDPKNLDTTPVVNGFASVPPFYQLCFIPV
Chain of CYP3A4 (P08684 whole entry): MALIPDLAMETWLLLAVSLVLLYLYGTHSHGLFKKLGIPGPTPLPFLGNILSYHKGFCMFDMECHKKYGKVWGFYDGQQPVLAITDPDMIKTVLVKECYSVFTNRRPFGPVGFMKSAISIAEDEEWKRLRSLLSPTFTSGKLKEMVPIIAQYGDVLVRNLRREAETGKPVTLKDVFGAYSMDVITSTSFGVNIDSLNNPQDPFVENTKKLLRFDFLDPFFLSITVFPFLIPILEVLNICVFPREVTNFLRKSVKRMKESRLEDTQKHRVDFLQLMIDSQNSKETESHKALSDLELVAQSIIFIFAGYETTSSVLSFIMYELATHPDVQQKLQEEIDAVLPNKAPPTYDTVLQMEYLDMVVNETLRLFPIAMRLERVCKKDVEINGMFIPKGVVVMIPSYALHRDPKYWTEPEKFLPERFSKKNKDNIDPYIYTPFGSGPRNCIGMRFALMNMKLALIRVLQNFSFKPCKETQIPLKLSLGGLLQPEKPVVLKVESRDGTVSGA
Chain of 5-HT2A receptor (Rattus norvegicus, UniProt P14842) (P14842 whole entry): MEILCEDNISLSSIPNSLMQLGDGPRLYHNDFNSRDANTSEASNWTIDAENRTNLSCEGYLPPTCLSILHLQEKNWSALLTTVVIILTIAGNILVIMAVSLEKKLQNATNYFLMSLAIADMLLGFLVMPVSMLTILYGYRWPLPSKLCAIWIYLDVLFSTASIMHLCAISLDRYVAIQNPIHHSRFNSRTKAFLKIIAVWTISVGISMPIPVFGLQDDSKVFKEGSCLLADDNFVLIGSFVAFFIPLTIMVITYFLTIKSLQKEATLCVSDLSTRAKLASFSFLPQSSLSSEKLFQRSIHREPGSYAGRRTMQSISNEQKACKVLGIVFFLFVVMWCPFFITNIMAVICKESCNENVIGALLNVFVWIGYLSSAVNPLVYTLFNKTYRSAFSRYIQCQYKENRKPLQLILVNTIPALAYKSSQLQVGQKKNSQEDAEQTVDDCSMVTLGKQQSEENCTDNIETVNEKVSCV
Chain of Voltage-gated inwardly rectifying potassium channel KCNH2 (Q12809 whole entry): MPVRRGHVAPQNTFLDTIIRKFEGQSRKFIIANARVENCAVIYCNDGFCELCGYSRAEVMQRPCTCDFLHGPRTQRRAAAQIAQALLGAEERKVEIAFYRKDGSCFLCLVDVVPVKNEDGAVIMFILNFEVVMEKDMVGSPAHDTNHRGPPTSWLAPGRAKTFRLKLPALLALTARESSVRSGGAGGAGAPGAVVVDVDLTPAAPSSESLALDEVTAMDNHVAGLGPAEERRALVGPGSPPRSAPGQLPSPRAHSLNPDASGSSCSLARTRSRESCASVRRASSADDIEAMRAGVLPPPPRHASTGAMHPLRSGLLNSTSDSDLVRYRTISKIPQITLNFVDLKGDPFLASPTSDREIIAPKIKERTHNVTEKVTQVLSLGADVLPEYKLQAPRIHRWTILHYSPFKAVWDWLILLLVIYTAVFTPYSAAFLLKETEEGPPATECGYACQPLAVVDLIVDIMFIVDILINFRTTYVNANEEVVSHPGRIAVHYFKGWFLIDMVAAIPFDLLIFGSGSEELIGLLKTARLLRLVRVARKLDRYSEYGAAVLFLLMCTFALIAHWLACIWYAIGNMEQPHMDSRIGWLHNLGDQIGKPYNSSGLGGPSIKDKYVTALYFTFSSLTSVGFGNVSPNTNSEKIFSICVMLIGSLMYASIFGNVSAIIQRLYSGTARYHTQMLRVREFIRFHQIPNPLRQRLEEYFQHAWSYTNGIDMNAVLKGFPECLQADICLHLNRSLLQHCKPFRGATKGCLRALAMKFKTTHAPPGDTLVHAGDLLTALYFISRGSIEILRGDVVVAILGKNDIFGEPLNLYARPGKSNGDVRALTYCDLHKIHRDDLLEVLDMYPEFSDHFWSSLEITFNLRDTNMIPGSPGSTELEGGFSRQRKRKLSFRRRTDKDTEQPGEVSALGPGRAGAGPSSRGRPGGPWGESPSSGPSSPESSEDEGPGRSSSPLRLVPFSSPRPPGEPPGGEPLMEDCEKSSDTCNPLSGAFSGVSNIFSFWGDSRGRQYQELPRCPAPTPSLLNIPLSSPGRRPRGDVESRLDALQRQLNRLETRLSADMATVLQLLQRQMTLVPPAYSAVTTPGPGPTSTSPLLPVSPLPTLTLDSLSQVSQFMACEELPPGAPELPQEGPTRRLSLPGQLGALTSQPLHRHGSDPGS
Chain of CYP2D6 (P10635 whole entry): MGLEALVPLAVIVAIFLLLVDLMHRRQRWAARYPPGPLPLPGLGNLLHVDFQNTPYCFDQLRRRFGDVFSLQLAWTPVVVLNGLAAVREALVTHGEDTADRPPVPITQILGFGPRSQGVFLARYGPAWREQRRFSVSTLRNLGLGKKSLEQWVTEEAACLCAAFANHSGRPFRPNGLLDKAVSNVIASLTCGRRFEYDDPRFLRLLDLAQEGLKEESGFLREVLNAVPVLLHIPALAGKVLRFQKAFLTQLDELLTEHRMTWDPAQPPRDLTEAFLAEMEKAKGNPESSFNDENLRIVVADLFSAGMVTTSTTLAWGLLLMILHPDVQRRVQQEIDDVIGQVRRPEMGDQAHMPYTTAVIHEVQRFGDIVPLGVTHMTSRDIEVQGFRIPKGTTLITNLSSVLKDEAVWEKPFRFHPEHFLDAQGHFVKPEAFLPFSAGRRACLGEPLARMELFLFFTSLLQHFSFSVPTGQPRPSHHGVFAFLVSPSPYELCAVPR

Row | Structure (SMILES) | Emax [2] [%] | Activity [6] | Emax [7] [%] | Emax at 5 min (5-HT2A receptor [10]) [%] | EC50 [11] [nM] | EC50 [13] [nM] | Emax at 5 min (5-HT2B receptor) [%] | EC50 ([14]; read-out: EC50) [nM] | log(ratio) [15] | other results
1 | COc1ccccc1CNC[C@H]1C[C@@H]1c1cc(F)ccc1OC.Cl | 92 | Not Active | 43 | 63 |  |  |  |  |  | Ki [1]: 411 nM; IC50 [3]: 1400 nM; inhibition at 10 µM (CYP2D6): 68.9%; Activity (Mus musculus [4]): inactive; inhibition at 10 µM (CYP3A4): 85.6%; Activity (Mus musculus [5]): Active; inhibition at 10 µM (CYP2C9): 9.3%; inhibition at 10 µM (CYP1A2): 20.5%; Activity (Mus musculus [8]): Non-Toxic; Activity (Mus musculus [9]): inactive
2 | CNC[C@H]1C[C@@H]1c1cc(F)ccc1OC | 71 |  |  | 79 | 271 | 89 | 54 | 23 | 7.49 | Activity [12]: inactive
3 | COc1ccc(F)cc1[C@H]1C[C@@H]1CNCc1cccs1.Cl | 60 | Not Active |  | 34 | 438 |  |  | 120 | 6.7 | Activity [12]: inactive
4 | C[C@H]1CNCCc2ccc(Cl)cc21 [LORCASERIN] |  |  |  |  |  |  |  |  |  | Activity (Mus musculus [16]): inactive; Activity (Mus musculus [17]): Toxic; Activity (Mus musculus [18]): Active
5 | COc1cc(CC(C)N)c(OC)cc1I (centres undefined) |  |  |  |  |  |  |  |  |  | Emax (5-HT2A receptor [19]): 46%; EC50 [20]: 178 nM
6 | CNC[C@H]1C[C@@H]1c1cc(F)ccc1OCCF.Cl |  | Not Active |  |  |  |  |  |  |  | Activity [21]: Not Active; Activity [22]: inactive
7 | C=CCOc1ccc(F)cc1[C@H]1C[C@@H]1CNCc1ccccc1OC | 97 |  | 56 | 80 | 28 | 113 | 28 | 9.2 | 8.02 | EC50 [23]: 22.7 nM; EC50 ([14]; read-out: pEC50 (converted)): 8.91 nM; log(ratio) [24]: 7.39
8 | COc1ccccc1CNC[C@H]1C[C@@H]1c1cc(F)ccc1OCCF | 93 |  | 54 | 78 |  |  | 22 |  |  | 
9 | COc1ccc(F)cc1C1CC1CNCc1ccccc1OCCF (racemic) | 16 |  |  | 80 | 398 | 56 | 11 | 28 |  | Ratio EC50 (Homo sapiens): 2
